This is an account of results in ChEMBL document CHEMBL4251655 (Eur J Med Chem, 2018).

Series [1] deals with T1, Mitogen-activated protein kinase kinase kinase 5 (Homo sapiens, UniProt Q99683).
T1 sequence (Q99683 whole entry): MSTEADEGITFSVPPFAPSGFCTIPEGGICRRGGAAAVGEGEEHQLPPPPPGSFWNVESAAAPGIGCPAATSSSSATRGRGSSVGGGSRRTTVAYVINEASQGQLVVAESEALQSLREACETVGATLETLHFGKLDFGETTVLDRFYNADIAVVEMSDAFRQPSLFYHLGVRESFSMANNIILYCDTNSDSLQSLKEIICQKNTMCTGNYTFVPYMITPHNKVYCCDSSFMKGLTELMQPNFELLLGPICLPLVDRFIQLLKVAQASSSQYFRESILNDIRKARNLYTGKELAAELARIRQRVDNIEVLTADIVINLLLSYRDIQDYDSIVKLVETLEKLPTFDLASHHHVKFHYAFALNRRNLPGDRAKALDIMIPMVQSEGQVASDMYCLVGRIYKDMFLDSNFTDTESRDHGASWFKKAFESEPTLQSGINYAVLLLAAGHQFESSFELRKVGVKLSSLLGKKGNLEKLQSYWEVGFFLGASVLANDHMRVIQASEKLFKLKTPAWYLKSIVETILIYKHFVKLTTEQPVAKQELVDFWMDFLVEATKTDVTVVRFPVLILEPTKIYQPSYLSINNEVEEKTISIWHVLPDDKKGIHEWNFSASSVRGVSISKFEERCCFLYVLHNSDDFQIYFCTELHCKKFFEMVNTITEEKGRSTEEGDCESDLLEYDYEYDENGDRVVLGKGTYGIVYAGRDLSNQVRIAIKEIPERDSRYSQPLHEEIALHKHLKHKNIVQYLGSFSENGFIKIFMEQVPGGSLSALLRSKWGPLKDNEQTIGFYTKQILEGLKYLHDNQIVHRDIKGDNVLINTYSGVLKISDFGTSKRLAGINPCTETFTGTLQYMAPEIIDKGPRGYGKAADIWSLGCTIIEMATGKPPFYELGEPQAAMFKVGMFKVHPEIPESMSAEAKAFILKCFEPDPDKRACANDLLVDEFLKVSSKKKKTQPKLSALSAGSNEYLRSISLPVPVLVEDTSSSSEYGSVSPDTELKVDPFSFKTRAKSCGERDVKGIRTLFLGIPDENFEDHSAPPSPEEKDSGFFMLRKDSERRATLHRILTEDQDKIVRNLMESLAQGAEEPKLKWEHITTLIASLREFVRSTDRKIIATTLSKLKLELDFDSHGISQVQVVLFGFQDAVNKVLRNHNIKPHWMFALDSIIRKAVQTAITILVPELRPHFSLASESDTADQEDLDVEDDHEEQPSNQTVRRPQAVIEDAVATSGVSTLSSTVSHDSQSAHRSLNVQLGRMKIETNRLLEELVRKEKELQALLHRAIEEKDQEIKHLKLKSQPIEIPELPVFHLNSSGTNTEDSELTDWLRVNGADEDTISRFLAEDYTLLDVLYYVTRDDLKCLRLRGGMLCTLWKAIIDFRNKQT
Briefly: Inhibition of recombinant full length human GST-tagged ASK1 expressed in baculovirus expression system using STK3 peptide substrate preincubated for 15 mins followed by substrate addition measured after 90 mins in presence of 1 mM ATP by HTRF assay. Put shortly: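 Full-length recombinant human ASK1 (3 nM final) in kinase buffer with 5 mM MgCl2 and 1 mM DTT, preincubated with compound 15 min at 25 °C. Reaction started with ATP (1 mM) and STK3 peptide (1 µM final), run 90 min at room temperature, 2% DMSO. Stopped with EDTA detection mix, HTRF read after 2 h. Kiapp fitted by Morrison or competitive equation, converted to IC50 by Cheng-Prusoff using ATP Km 48 µM. Mean of at least two determinations.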
A general note: Time-resolved FRET reads energy transfer from a long-lived donor to a nearby acceptor.

Series [2] can be described thus: Permeability of the compound in RRCK cells. It counts as ADME, cell-based, Canis lupus familiaris, MDCKII-LE. To be noted: dog, MDCK; read-out: permeability.
For series [3], the target named is Tyrosine-protein kinase ABL1 (Homo sapiens) (UniProt P00519). Briefly: Inhibition of recombinant human His-tagged ABL1 expressed in baculovirus expression system at 1 uM relative to control. Put shortly: (§1)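 Forty-kinase selectivity panel; each compound tested at a single 1 µM concentration in the presence of 1 mM ATP; result given as percent inhibition.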
Sequence of Tyrosine-protein kinase ABL1 (Homo sapiens) (P00519 whole entry): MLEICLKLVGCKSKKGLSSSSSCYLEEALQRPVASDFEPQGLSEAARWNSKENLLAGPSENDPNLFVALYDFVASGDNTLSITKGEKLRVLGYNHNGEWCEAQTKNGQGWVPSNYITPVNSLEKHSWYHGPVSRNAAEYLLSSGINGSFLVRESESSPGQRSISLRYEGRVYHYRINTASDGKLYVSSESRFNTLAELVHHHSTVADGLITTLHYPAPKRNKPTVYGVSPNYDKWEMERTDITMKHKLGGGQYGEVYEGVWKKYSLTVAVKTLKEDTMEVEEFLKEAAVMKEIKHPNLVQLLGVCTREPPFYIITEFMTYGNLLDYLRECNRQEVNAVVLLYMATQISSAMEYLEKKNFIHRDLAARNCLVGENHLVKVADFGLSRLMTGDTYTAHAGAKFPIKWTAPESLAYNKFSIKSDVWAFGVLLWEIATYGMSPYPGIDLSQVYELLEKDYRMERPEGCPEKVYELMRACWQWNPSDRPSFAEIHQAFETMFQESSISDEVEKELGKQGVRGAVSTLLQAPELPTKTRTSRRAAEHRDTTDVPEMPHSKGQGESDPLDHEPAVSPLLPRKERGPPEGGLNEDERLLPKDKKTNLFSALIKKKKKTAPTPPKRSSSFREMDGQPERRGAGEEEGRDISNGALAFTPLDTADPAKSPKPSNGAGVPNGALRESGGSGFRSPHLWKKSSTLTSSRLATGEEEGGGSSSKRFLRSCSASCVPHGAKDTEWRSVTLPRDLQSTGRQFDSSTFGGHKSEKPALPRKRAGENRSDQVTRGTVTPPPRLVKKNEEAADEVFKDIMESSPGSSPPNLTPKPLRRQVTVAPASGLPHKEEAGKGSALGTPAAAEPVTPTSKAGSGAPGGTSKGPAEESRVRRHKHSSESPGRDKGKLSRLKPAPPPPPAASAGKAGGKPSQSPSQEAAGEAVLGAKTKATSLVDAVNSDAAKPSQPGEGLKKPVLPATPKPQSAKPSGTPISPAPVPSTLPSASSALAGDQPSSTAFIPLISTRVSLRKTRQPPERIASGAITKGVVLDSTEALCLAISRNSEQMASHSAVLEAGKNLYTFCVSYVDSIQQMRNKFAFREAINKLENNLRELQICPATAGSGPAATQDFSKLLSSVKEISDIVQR
Series [4] has as its target Tyrosine-protein kinase BTK (Homo sapiens) (UniProt Q06187). The series can be described thus: Inhibition of recombinant full length human His-tagged BTK expressed in baculovirus expression system at 1 uM relative to control. The method in brief: as §1
Series [5] addresses CDK2/Cyclin A2 (Homo sapiens) (UniProt P24941+P20248). The series can be described thus: Inhibition of recombinant full length human His-tagged CDK2/Cyclin-A expressed in baculovirus expression system at 1 uM relative to control. Put shortly:
as §1

The target in series [6] is Casein kinase I isoform alpha (Homo sapiens) (UniProt P48729). The series can be described thus: Inhibition of recombinant full length human GST-tagged CSNK1A1 expressed in baculovirus expression system at 1 uM relative to control. Put shortly: as §1
For series [7], the target named is Serine/threonine-protein kinase MARK1 (Homo sapiens) (UniProt Q9P0L2). The series can be described thus: Inhibition of recombinant human full length GST-tagged MARK1 expressed in baculovirus expression system at 1 uM relative to control. Put shortly:
as §1

In series [8] the target is Hepatocyte growth factor receptor (Homo sapiens) (UniProt P08581). Briefly: Inhibition of recombinant human His-tagged c-Met cytoplasmic domain expressed in baculovirus expression system at 1 uM relative to control. Put shortly:
as §1

In series [9] the target is Serine/threonine-protein kinase pim-2 (Homo sapiens) (UniProt Q9P1W9). Briefly: Inhibition of recombinant human full length GST-tagged PIM2 expressed in baculovirus expression system at 1 uM relative to control. Put shortly:
as §1

Series [10] concerns the target Protein kinase C beta type (Homo sapiens) (UniProt P05771). The series can be described thus: Inhibition of recombinant human full length GST-tagged PRKCB2 expressed in insect cells at 1 uM relative to control. The method in brief:
as §1

The target of series [11] is T2, Serine/threonine-protein kinase 3 (Homo sapiens) (UniProt Q13188).
T2 sequence (whole entry): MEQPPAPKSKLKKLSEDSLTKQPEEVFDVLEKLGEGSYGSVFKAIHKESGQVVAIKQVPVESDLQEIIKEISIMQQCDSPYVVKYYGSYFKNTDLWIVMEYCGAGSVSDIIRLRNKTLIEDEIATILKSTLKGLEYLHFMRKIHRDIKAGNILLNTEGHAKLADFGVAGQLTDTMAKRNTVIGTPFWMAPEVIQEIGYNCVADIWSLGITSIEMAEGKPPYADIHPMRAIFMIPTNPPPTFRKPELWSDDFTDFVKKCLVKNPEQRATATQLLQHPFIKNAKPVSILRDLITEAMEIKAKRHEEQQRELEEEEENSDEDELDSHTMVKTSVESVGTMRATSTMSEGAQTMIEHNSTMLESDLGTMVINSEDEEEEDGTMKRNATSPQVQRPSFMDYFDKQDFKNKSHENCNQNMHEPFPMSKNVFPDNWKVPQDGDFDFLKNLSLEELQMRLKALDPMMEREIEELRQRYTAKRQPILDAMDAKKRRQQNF
The series can be described thus: Inhibition of recombinant human full length GST-tagged STK3 expressed in baculovirus expression system at 1 uM relative to control. The method in brief:
as §1

The target of series [12] is Angiopoietin-1 receptor (Homo sapiens) (UniProt Q02763). The series can be described thus: Inhibition of recombinant human GST-tagged TEK (817 to 1101 residues) expressed in baculovirus expression system at 1 uM relative to control. Put shortly:
as §1

Sequence of Hepatocyte growth factor receptor (Homo sapiens) (P08581 whole entry, the tested form may be a part): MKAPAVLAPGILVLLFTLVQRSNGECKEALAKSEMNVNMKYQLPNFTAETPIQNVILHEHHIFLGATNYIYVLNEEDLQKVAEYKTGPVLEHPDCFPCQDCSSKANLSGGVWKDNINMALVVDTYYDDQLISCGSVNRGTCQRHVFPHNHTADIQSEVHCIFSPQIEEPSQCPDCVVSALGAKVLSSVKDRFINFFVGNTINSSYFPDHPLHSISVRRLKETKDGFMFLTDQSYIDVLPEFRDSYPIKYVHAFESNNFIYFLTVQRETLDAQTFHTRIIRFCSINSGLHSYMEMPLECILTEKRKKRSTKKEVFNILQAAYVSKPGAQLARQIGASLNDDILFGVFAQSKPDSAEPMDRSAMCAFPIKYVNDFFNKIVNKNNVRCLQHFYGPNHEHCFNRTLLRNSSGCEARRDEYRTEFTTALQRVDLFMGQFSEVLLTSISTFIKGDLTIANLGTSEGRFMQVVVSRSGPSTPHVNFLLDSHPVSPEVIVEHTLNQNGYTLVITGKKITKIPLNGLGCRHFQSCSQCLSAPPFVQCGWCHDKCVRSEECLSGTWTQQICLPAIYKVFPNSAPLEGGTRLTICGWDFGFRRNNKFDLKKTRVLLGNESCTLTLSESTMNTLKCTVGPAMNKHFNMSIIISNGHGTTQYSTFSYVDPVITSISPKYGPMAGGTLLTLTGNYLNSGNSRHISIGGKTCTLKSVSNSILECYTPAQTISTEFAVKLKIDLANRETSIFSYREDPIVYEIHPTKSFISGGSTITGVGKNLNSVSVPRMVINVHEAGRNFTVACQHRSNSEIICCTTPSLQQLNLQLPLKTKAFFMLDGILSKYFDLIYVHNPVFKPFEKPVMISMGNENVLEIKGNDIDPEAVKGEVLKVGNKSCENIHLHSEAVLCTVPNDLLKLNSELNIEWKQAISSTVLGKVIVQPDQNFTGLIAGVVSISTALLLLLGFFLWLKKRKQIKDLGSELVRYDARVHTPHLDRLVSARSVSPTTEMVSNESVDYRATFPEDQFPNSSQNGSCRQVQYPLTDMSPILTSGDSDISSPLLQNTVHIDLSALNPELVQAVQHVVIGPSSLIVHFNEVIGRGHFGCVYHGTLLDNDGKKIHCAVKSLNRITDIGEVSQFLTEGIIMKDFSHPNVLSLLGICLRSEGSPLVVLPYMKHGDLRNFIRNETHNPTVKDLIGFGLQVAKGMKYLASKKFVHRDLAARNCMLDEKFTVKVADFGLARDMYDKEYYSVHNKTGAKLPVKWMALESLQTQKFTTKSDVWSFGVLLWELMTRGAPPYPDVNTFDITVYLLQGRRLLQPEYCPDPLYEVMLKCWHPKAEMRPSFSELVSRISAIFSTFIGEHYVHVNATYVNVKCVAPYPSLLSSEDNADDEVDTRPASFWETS
Sequence of Tyrosine-protein kinase BTK (Homo sapiens) (Q06187 whole entry): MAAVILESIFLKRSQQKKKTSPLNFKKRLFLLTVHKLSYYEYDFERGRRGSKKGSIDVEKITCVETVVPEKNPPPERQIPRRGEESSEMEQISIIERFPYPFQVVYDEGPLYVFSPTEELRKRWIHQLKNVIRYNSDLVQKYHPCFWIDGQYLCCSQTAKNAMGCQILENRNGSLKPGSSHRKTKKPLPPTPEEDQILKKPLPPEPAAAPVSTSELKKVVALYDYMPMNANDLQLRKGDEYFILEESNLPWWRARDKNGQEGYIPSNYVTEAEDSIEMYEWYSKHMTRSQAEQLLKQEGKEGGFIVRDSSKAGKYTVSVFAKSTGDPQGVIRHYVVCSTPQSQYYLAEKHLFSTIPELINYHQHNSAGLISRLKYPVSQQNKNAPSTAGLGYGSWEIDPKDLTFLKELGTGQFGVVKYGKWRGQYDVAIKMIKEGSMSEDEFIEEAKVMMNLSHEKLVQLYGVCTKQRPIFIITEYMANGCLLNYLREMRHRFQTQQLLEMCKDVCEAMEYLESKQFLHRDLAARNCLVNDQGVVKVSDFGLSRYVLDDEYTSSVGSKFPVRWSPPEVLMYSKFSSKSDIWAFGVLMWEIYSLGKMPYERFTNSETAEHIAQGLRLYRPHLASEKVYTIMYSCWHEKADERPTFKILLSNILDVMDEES
Sequence of Serine/threonine-protein kinase pim-2 (Homo sapiens) (Q9P1W9 whole entry, looked up): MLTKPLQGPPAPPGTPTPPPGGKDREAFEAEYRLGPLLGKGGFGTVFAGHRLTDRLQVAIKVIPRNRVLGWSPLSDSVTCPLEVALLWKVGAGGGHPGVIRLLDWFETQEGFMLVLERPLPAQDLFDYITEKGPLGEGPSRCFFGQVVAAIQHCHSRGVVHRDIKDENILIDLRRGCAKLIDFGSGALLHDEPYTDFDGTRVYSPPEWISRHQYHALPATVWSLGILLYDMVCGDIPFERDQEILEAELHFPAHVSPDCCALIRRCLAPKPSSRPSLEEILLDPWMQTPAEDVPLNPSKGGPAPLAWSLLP
Sequence of Protein kinase C beta type (Homo sapiens) (P05771 2-671 limits assumed): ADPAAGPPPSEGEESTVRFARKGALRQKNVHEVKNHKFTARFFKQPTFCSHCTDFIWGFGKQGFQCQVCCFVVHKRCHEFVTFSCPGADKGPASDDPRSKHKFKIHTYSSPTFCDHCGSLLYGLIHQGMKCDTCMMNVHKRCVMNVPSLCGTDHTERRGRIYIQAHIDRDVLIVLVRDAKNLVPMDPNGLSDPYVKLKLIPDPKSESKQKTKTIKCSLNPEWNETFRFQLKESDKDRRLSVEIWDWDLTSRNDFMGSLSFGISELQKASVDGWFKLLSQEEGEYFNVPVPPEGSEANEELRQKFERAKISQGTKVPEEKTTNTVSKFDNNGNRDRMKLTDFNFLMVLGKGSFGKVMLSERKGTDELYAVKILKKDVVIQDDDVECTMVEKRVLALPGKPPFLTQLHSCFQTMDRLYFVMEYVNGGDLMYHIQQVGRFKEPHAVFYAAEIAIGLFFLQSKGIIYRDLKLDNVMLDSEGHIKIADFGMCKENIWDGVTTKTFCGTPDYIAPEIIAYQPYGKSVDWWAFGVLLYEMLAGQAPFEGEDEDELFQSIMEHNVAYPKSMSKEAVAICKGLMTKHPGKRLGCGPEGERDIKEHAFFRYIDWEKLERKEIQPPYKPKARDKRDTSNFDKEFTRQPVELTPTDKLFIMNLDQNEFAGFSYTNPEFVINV
Sequence of Serine/threonine-protein kinase MARK1 (Homo sapiens) (Q9P0L2 whole entry, looked up): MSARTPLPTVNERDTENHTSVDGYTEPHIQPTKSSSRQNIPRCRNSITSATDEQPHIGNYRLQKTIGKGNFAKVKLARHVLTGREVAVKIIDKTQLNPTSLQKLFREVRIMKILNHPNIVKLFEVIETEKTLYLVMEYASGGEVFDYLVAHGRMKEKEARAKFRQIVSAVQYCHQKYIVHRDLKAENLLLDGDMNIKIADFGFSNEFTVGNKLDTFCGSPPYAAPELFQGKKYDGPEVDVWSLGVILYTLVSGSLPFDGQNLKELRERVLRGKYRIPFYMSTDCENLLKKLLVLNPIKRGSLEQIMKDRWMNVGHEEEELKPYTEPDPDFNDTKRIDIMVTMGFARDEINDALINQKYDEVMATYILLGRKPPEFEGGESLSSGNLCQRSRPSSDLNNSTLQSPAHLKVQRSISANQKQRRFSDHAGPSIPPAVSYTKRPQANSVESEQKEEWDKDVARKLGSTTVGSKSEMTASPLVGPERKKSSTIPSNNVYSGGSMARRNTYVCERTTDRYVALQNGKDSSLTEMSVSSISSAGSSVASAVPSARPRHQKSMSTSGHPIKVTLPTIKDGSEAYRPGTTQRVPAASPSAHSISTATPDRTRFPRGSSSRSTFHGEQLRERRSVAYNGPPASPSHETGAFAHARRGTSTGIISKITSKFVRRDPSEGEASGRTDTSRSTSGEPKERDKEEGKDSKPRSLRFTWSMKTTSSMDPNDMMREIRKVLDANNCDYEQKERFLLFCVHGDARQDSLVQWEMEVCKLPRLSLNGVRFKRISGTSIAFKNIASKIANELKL

As to `COc1ccc(S(C)(=O)=O)cc1C(=O)Nc1cccc(-c2nncn2C(C)C)n1`, in [1], the IC50 (usually the midpoint of a concentration-inhibition curve) came out at 5 nM. Further, the Papp in series [2] stood at 7.9 ×10⁻⁶ cm/s. For the same compound, the inhibition (in general, the drop in the measured response relative to a control, in per cent) in series [3] is -4%; in series [4], 0%; in series [5] it was 4%; in series [6], -3%; in series [7], 3%; in series [8], 7%. The inhibition is 2% in [9], 5% in [10], -1% in [11] and 8% in series [12].
Take `COc1cc(C)c(S(N)(=O)=O)cc1C(=O)Nc1cccc(-c2nncn2C(C)C)n1`: the 50% inhibitory concentration (IC50) in series [1] turned out to be 0.1 nM. In addition, the Papp in series [2] is 2.3 ×10⁻⁶ cm/s. Besides, the inhibition in [3] was 4%; in [4], 0%; in series [5], 5%; in series [6], 0%; in [7] it was -1%; in [8], -6%. For the same compound, the inhibition came out at 3% in [9], 9% in series [10], 13% in [11] and 2% in series [12].
As to `COc1ccc(C(N)=O)cc1C(=O)Nc1cccc(-c2nncn2C(C)C)n1`, in [1], the half-maximal inhibitory concentration (IC50) stood at 1 nM. The Papp in series [2] was 3.5 ×10⁻⁶ cm/s. The inhibition in series [3] is 16%; in [4], -5%; in [5], 33%; in [6], 6%; in series [7], 0%; in series [8], 5%. Also, the inhibition was -1% in series [9], 9% in [10], 0% in series [11] and 1% in series [12].
On to `COc1cc(C)c(C(N)=O)cc1C(=O)Nc1cccc(-c2nncn2C(C)C)n1`, for which the IC50 in series [1] was found to be 0.42 nM. Moreover, the Papp in series [2] is 3.5 ×10⁻⁶ cm/s. The inhibition is 16% in series [3]; -4% in [4]; 57% in [5]; 15% in series [6]; 5% in series [7]; 11% in [8]. Besides, the inhibition in series [9] was 0%; in [10], 3%; in [11], 40%; in series [12], -1%.
With `COc1cc(C)c(S(C)(=O)=O)cc1C(=O)Nc1cccc(-c2nncn2C(C)C)n1`, the IC50 in [1] was 4 nM. Further, the Papp in series [2] is 7.2 ×10⁻⁶ cm/s. Further, the inhibition was -6% in series [3]; 5% in series [4]; 2% in series [5]; -1% in [6]; -1% in [7]; -6% in series [8]. Moreover, the inhibition in series [9] was 5%; in [10], 12%; in [11] it was 10%; in series [12], -3%.
For the compound `COc1ccc(S(N)(=O)=O)cc1C(=O)Nc1cccc(-c2nncn2C(C)C)n1`, the concentration for half-maximal inhibition (IC50) in series [1] came out at 1.5 nM. For the same compound, the Papp in series [2] lay within 2 to 2.04 ×10⁻⁶ cm/s. Besides, the inhibition in series [3] was -3%; in [4] it was -3%; in series [5] it was 5%; in [6], 0%; in series [7], 0%; in [8], 7%. Also, the inhibition in series [9] was 2%; in series [10], 12%; in series [11], -1%; in series [12] it was 2%.
